Reference: ChEMBL document CHEMBL1123062, “Relationship between structure and antineoplastic activity of (arylsulfonyl)hydrazones of 4-pyridinecarboxaldehyde” (1985)

Tests used:
[1] = test system: P388; test: Compound was evaluated for antitumor activity in mice bearing P388 leukemic cells from average survival time; format: functional, Mus musculus
Summary of the method: (§1)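 Ascites forms of Sarcoma 180 or P388 leukemia carried in CDF-1 mice. Recipients were implanted from donors with 7-day tumor growth. Compound given once daily for six consecutive days starting 24 h after implantation, with a tested range of 50–200 mg/kg per day. Hydrochloride salt solutions were adjusted to pH 6.5–7.0. Survival time was averaged, days ± SE. Body weight was tracked as a toxicity indicator.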

[2] = Compound was evaluated for antitumor activity in mice bearing sarcoma 180 ascites cells from average survival time; format: functional, Mus musculus; summary of the method: as §1
[3] = test system: P388; test: Maximum effective daily dose required to inhibit the tumors of P388 leukemia; format: functional, Mus musculus
Summary of the method: (§2)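 Ascitic Sarcoma 180 or P388 leukemia carried in CDF-1 mice; recipients transplanted from donors bearing 7-day tumors. Compound given once daily for six consecutive days from 24 h after implantation, over 50–200 mg/kg per day; hydrochloride salt solutions adjusted to pH 6.5–7.0. Mice weighed; % body-weight change onset to end of therapy taken as host toxicity; maximum effective daily dose reported from survival prolongation.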

[4] = test system: P388; test: Compound was evaluated for antitumor activity in mice bearing P388 leukemic cells, and average change in body weight from onset to the termination of drug therapy; format: functional, Mus musculus; summary of the method: as §2
[5] = species: Mus musculus; test: Average change in body weight from onset to the termination of drug therapy in mice bearing sarcoma 180 ascites cells; format: functional; summary of the method: as §2
[6] = Maximum effective daily dose required to inhibit the tumors of sarcoma 180 ascites cells; format: functional, Mus musculus; summary of the method: as §2
[7] = test system: P388; test: Compound was evaluated for antitumor activity in mice (control group) bearing P388 leukemic cells from average survival time; format: functional, Mus musculus; summary of the method: as §1
[8] = Compound was evaluated for antitumor activity in mice (control group) bearing sarcoma 180 ascites cells from average survival time; format: functional, Mus musculus; summary of the method: as §1
[9] = species: Mus musculus; test: Ratio of average survival time of treated to control mice bearing P388 leukemia; format: functional
Summary of the method: (§3)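 In CDF-1 mice bearing ascitic P388 leukemia or Sarcoma 180 from 7-day donors, dosing ran once daily for six days from 24 h post-implant (range 50–200 mg/kg/day; HCl salts adjusted to pH 6.5–7.0). % T/C was the average survival time of treated over control animals × 100, reported at the maximum effective daily dose.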

[10] = species: Mus musculus; test: Ratio of average survival time of treated to control mice bearing sarcoma 180 ascites cells; format: functional; summary of the method: as §3
[11] = test system: P388; test: Compound was evaluated for average change in body weight from onset to the termination of drug therapy in mice bearing P388 leukemic cells; format: functional, Mus musculus; summary of the method: as §2
[12] = Compound was evaluated for antitumor activity in mice bearing sarcoma 180 ascites cells and average survival time; format: functional, Mus musculus; summary of the method: as §1
[13] = Compound was evaluated for antitumor activity in mice (control group) bearing sarcoma 180 ascites cells and average survival time; format: functional, Mus musculus; summary of the method: as §1
[14] = test system: P388; test: Compound was evaluated for antitumor activity in mice bearing P388 leukemic cells and average survival time; format: functional, Mus musculus; summary of the method: as §1
[15] = test system: P388; test: Compound was evaluated for antitumor activity in mice (control group) bearing P388 leukemic cells and average survival time; format: functional, Mus musculus; summary of the method: as §1
[16] = test system: P388; test: Compound was evaluated for antitumor activity in mice bearing P388 leukemic cells, and average change in body weight from onset to the termination of therapy; format: functional, Mus musculus; summary of the method: as §2
[17] = Compound was evaluated for average change in body weight from onset to the termination of drug therapy in mice bearing sarcoma 180 ascites cells; format: functional, Mus musculus; summary of the method: as §2

SMILES: COc1ccc(S(=O)(=O)N/N=C/c2ccncc2)cc1OC.Cl
- Time [1]: 17.6 days
- Time [2]: 32.8 days
- Dose [3]: 100 mg/kg
- Weight change [4]: -3%
- Weight change [5]: -9.1%
- Dose [6]: 200 mg/kg
- Time [7]: 14.8 days
- Time [8]: 11.8 days
- T/C [9]: 119%
- T/C [10]: 278%

SMILES: COc1ccc(S(=O)(=O)N/N=C/c2ccncc2)cc1.Cl
- Weight change [11]: 0.7%
- Dose [3]: 150 mg/kg
- Weight change [5]: -10.7%
- Dose [6]: 100 mg/kg
- Time [12]: 31 days
- Time [13]: 14.2 days
- Time [14]: 18 days
- T/C [9]: 123%
- T/C [10]: 218%
- Time [15]: 14.6 days

SMILES: COc1ccc(S(=O)(=O)N/N=C/c2ccc([N+](=O)[O-])cc2)cc1.Cl
- Weight change [11]: -5.7%
- Dose [3]: 200 mg/kg
- Weight change [5]: -19%
- Dose [6]: 100 mg/kg
- Time [12]: 23.8 days
- Time [13]: 15 days
- Time [14]: 14.6 days
- T/C [9]: 99%
- T/C [10]: 159%
- Time [15]: 14.8 days

SMILES: Cc1ccc(S(=O)(=O)N/N=C/c2ccncc2)cc1.Cl
- Dose [3]: 150 mg/kg
- Weight change [5]: -14.5%
- Dose [6]: 100 mg/kg
- Time [12]: 36.4 days
- Time [13]: 14.6 days
- Time [14]: 17.2 days
- T/C [9]: 118%
- Weight change [16]: -7.6%
- T/C [10]: 249%
- Time [15]: 14.6 days

SMILES: C/C(=N\NS(=O)(=O)c1c(C)cc(C)cc1C)c1ccncc1
- Time [2]: 20.6 days
- Dose [6]: 100 mg/kg
- Change of weight [17]: 3.2%
- Time [8]: 16.8 days
- T/C [10]: 123%

SMILES: Cc1cc(C)c(S(=O)(=O)N/N=C/c2ccncc2)c(C)c1.Cl
- Weight change [11]: -2.2%
- Dose [3]: 100 mg/kg
- Weight change [5]: -8.4%
- Dose [6]: 50 mg/kg
- Time [12]: 34 days
- Time [13]: 14.2 days
- Time [14]: 18.8 days
- T/C [9]: 129%
- T/C [10]: 239%
- Time [15]: 14.6 days

SMILES: CC(C)c1cc(C(C)C)c(S(=O)(=O)N/N=C/c2ccncc2)c(C(C)C)c1.Cl
- Dose [3]: 200 mg/kg
- Weight change [5]: -3.1%
- Dose [6]: 200 mg/kg
- Time [12]: 31 days
- Time [13]: 11.8 days
- Time [14]: 17 days
- T/C [9]: 123%
- Weight change [16]: -0.9%
- T/C [10]: 262%
- Time [15]: 13.8 days

SMILES: Cl.O=S(=O)(N/N=C/c1ccncc1)c1ccccc1
- Weight change [11]: -3.1%
- Time [1]: 18 days
- Dose [3]: 150 mg/kg
- Weight change [5]: -8.6%
- Dose [6]: 100 mg/kg
- Time [12]: 32 days
- Time [13]: 14.2 days
- Time [7]: 14.6 days
- T/C [9]: 123%
- T/C [10]: 225%

SMILES: Cc1ccc(S(=O)(=O)N/N=C/c2ccncc2)cc1
- Time [2]: 32.4 days
- Weight change [5]: -16.7%
- Dose [6]: 100 mg/kg
- Time [8]: 14.6 days
- T/C [10]: 222%

SMILES: Cl.O=S(=O)(N/N=C/c1ccncc1)c1ccc(Cl)cc1
- Time [1]: 16.6 days
- Time [2]: 28.6 days
- Dose [3]: 200 mg/kg
- Weight change [5]: -5.4%
- Dose [6]: 150 mg/kg
- Time [7]: 14.8 days
- Time [8]: 11.8 days
- T/C [9]: 112%
- Weight change [16]: -5.4%
- T/C [10]: 242%

SMILES: Cc1ccc(S(=O)(=O)N/N=C/c2ccc([N+](=O)[O-])cc2)cc1.Cl
- Weight change [11]: -3%
- Time [1]: 15.2 days
- Time [2]: 29.6 days
- Dose [3]: 200 mg/kg
- Weight change [5]: -17.4%
- Dose [6]: 100 mg/kg
- Time [7]: 14.2 days
- Time [8]: 15 days
- T/C [9]: 107%
- T/C [10]: 197%

SMILES: CC(=O)Nc1ccc(S(=O)(=O)N/N=C/c2ccncc2)cc1.Cl
- Time [1]: 17.6 days
- Time [2]: 34 days
- Dose [3]: 150 mg/kg
- Weight change [5]: -5.2%
- Dose [6]: 150 mg/kg
- Time [7]: 14.6 days
- Time [8]: 11.8 days
- T/C [9]: 121%
- Weight change [16]: -3.1%
- T/C [10]: 288%

SMILES: Cl.O=[N+]([O-])c1ccc(/C=N/NS(=O)(=O)c2ccccc2)cc1
- Dose [3]: 150 mg/kg
- Weight change [5]: -12.1%
- Dose [6]: 150 mg/kg
- Time [12]: 20.8 days
- Time [13]: 11.4 days
- Time [14]: 14.8 days
- T/C [9]: 104%
- Weight change [16]: -0.1%
- T/C [10]: 182%
- Time [15]: 14.2 days

SMILES: O=[N+]([O-])c1ccc(/C=N/NS(=O)(=O)c2ccc(Cl)cc2)cc1
- Weight change [11]: -2.4%
- Dose [3]: 200 mg/kg
- Weight change [5]: -16%
- Dose [6]: 100 mg/kg
- Time [12]: 28.4 days
- Time [13]: 15 days
- Time [14]: 15.2 days
- T/C [9]: 107%
- T/C [10]: 189%
- Time [15]: 14.2 days

SMILES: CN(/N=C/c1ccncc1)S(=O)(=O)c1ccc(Cl)cc1.Cl
- Time [2]: 16 days
- Weight change [5]: -4.2%
- Dose [6]: 100 mg/kg
- Time [8]: 14.6 days
- T/C [10]: 110%

SMILES: Cc1cc(C)c(S(=O)(=O)N/N=C/c2ccc([N+](=O)[O-])cc2)c(C)c1.Cl
- Weight change [11]: -3.5%
- Time [1]: 17.2 days
- Dose [3]: 150 mg/kg
- Weight change [5]: -10.2%
- Dose [6]: 100 mg/kg
- Time [12]: 26.4 days
- Time [13]: 11.4 days
- Time [7]: 14.2 days
- T/C [9]: 121%
- T/C [10]: 231%

SMILES: Cl.O=[N+]([O-])c1ccc(S(=O)(=O)N/N=C/c2ccncc2)cc1
- Dose [3]: 200 mg/kg
- Weight change [5]: -8.1%
- Dose [6]: 75 mg/kg
- Time [12]: 37.4 days
- Time [13]: 11.4 days
- Time [14]: 17.6 days
- T/C [9]: 128%
- Weight change [16]: -7.5%
- T/C [10]: 328%
- Time [15]: 13.8 days
